Results as given in ChEMBL document CHEMBL1154441, “Chemotherapy of leishmaniasis part-VIII: synthesis and bioevaluation of novel chalcones” (2008).
Active and inactive are the calls of the source. The calls are words filed in the database; no cut-off is given here.

Columns and labels:
Format in all cases: functional
Leishmania donovani [1] = assay: Antileishmanial activity against Leishmania donovani MHOM/IN/Dd8 amastigotes infected in mouse J774A.1 cells assessed as inhibition of parasitic growth at 5 ug/ml after 24 hrs by luciferase activity-based luminescence assay; settings: for Percent inhibition of intracellular amastigote growth at 5 µg/mL: J774.A1, 24 h, read-out: INH
Outline: (§1)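 Macrophages seeded 5 × 10⁴ per well in RPMI-1640 + 10% FCS, 37 °C, CO₂; after 24 h infected with stationary-phase luciferase-expressing promastigotes (2.5 × 10⁵ per well) that transform to amastigotes. Medium replaced with compound in complete medium, incubated 37 °C for 24 h or more; then PBS added, mixed 1:1 with Steady-Glo, shaken 1–2 min, luminescence read to give growth inhibition.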

Leishmania donovani [2] = assay: Antileishmanial activity against Leishmania donovani MHOM/IN/Dd8 promastigotes assessed as inhibition of parasitic growth at 2 ug/ml after 72 hrs by luciferase activity-based luminescence assay
Outline: (§2)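 Late-log luciferase-transfected L. donovani promastigotes (kept at 25 ± 1 °C in medium 199 + 10% FCS under G418) seeded at 5 × 10⁵ per well in medium 199; exposed 72 h to serial dilutions of compound in DMSO, with parallel DMSO dilutions as controls. Aliquot mixed 1:1 with Steady-Glo reagent; luminescence read as RLU and growth inhibition derived from luciferase signal.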

Leishmania donovani [3] = assay: Antileishmanial activity against Leishmania donovani MHOM/IN/Dd8 promastigotes assessed as inhibition of parasitic growth at 5 ug/ml after 72 hrs by luciferase activity-based luminescence assay; outline: as §2
Leishmania donovani [4] = assay: Antileishmanial activity against Leishmania donovani MHOM/IN/Dd8 amastigotes infected in mouse J774A.1 cells assessed as inhibition of parasitic growth at 2 ug/ml after 24 hrs by luciferase activity-based luminescence assay; settings: for percent inhibition of intracellular amastigote growth at 2 µg/mL: J774.A1, 24 h, read-out: INH; outline: as §1

| Compound | Percent inhibition of intracellular amastigote growth at 5 µg/mL (Leishmania donovani [1]) [%] | inhibition at 2 µg/mL (Leishmania donovani [2]) [%] | inhibition at 5 µg/mL (Leishmania donovani [3]) [%] | percent inhibition of intracellular amastigote growth at 2 µg/mL (Leishmania donovani [4]) [%] | Activity (Leishmania donovani [1]) | Activity (Leishmania donovani [4]) |
| --- | --- | --- | --- | --- | --- | --- |
| CC1=CCCC(C)(C)C1CCC(=O)/C=C/c1cccc([N+](=O)[O-])c1 (configuration not stated) | 65 | 98 | 99 | – | – | – |
| COc1ccc(/C=C/C(=O)CCC2C(C)=CCCC2(C)C)cc1 (configuration not stated) | 81 | 98 | 98 | 40 | – | – |
| CC1=CCCC(C)(C)C1CCC(=O)/C=C/c1ccc(O)cc1 (configuration not stated) | – | 76 | 100 | – | inactive | inactive |
| CC1=CCCC(C)(C)C1CCC(=O)/C=C/c1ccccc1[N+](=O)[O-] (configuration not stated) | – | 34 | 53 | – | inactive | inactive |
| CC1=CCCC(C)(C)C1CCC(=O)/C=C/c1ccc([N+](=O)[O-])cc1 (configuration not stated) | 80 | 95 | 99 | 74 | – | – |
| CC1=CCCC(C)(C)C1CCC(=O)/C=C/c1ccc(CO)o1 (configuration not stated) | – | 65 | 93 | – | inactive | inactive |
| COc1cc(/C=C/C(=O)CCC2C(C)=CCCC2(C)C)cc(OC)c1OC (configuration not stated) | – | 50 | 90 | – | inactive | inactive |
| CC1=CCCC(C)(C)C1CCC(=O)/C=C/c1ccc(Cl)cc1 (configuration not stated) | 93 | 100 | 100 | 88 | – | – |
| COc1ccc(/C=C/C(=O)CCC2C(C)=CCCC2(C)C)cc1OC (configuration not stated) | 95 | 100 | 100 | 79 | – | – |
| CC1=CCCC(C)(C)C1CCC(=O)/C=C/c1ccc(OCc2ccccc2)cc1 (configuration not stated) | – | 61 | 100 | – | inactive | – |
| CC1=CCCC(C)(C)C1CCC(=O)/C=C/c1cccnc1 (configuration not stated) | 92 | 100 | 100 | 33 | – | – |
